According to paper PMC8906099 (Current Research in Parasitology & Vector-borne Diseases, 2021):
Values after ≈ are worked out from the molar mass of the structure shown. Where two headings read alike, the source gives them in different places.

Legend:
[1] = system: trypomastigotes of T. cruzi (Sylvio X10/4 strain); test: Trypanocidal activity against trypomastigotes; assay type: cell-based; conditions: Trypanosoma cruzi, 72 h, read-out: IC50 ± SD, trypomastigotes
Summary of the method: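 Sylvio X10/4 trypomastigotes were taken from amastigote culture supernatant and seeded at 1 × 10^6 per well. Test compound was added at 0.19–100 μM (0.1% DMSO), with benznidazole (0.019–10 μM) and DMSO controls. Incubation was 72 h at 37 °C, 5% CO2. Viability was read with resazurin (40 μM in PBS), fluorescence 530/630 nm. IC50 came from sigmoid dose–response fits.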

[2] = system: intracellular amastigotes of T. cruzi CA-I/72 strain; test: Time-course study against intracellular amastigotes; assay type: cell-based; conditions: Trypanosoma cruzi
Summary of the method: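 CA-I/72 trypomastigotes were incubated with C2C12 cells for 48 h to form intracellular amastigotes. Test compound was then added (0.19–100 μM, 2-fold, 0.1% DMSO), with benznidazole and DMSO controls. Incubation ran 8, 12, 24 or 48 h at 37 °C, 5% CO2. Growth inhibition was read by DAPI high-content imaging. IC50 came from sigmoid fits of the normalised infection ratio. Time trend was tested by linear regression and ANOVA.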

[3] = system: Trichomonas vaginalis; conditions: ref Carapina da Silva et al., 2019, cited from earlier work
[4] = system: C2C12 cells infected with intracellular amastigotes of T. cruzi (CA-I/72 strain); test: Time-course cytotoxicity in infected C2C12 cells; assay type: cell-based, murine; conditions: infected C2C12 vs amastigotes CA-I/72, time-course
Summary of the method: (§1)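 This uses the CA-I/72 time-course infection format: a 48 h pre-infection of C2C12 cells, then test compound at 0.19–100 μM for 8, 12, 24 or 48 h, with DAPI imaging. Host viability was the total host cell count divided by the mean count of 0.1% DMSO controls. CC50 came from sigmoid fits. SI = CC50/IC50 against amastigotes at the matching time.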

[5] = Time-course cytotoxicity in infected C2C12 cells; assay type: cell-based, murine; conditions: mouse
Summary of the method: as §1

[6] = system: non-infected C2C12 cells; test: Cytotoxicity in non-infected cells; assay type: cell-based, murine; conditions: non-infected C2C12 CC50 / IC50 amastigotes CA-I/72 strain, 72 h
Summary of the method: (§2)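 Non-infected C2C12 cells (5 × 10^4 per well) were plated for 24 h. Test compound (0.19–100 μM, 2-fold, 0.1% DMSO) was then added for 72 h at 37 °C. Controls were untreated, DMSO 0.4% and Triton 15%. After a PBS wash, MTT (2 mg/ml) was added for 4 h, and absorbance was read at 450 nm (reference 620 nm). CC50 came from sigmoid fits. SI = CC50/IC50 against CA-I/72 amastigotes at 72 h.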

[7] = Cytotoxicity in non-infected cells; assay type: cell-based, murine; conditions: mouse, non-infected C2C12 cells
Summary of the method: as §2

[8] = system: amastigotes of T. cruzi CA-I/72 strain; test: Trypanocidal activity against intracellular amastigotes in C2C12 cells; assay type: cell-based; conditions: Trypanosoma cruzi, C2C12, 72 h, read-out: IC50 ± SD, amastigotes
Summary of the method: (§3)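 Trypomastigotes from C2C12 co-culture (DMEM, 10% FBS, 25 mM HEPES, pH 7.2) were seeded with C2C12 cells at a 1:15 infection rate. Test compound (0.19–100 μM, 2-fold, 0.1% DMSO) was added at the start. After 72 h at 37 °C, 5% CO2, cells were stained with DAPI 2 h and imaged confocally. Amastigote and host nuclei were told apart by size. IC50 came from sigmoid fits of the infection ratio normalised to controls. Mean ± SD, three experiments in triplicate.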

[9] = system: amastigotes of T. cruzi Brazil strain; test: as above; assay type: cell-based; conditions: Trypanosoma cruzi, C2C12, 72 h, read-out: IC50 ± SD, amastigotes
Summary of the method: as §3

[10] = system: amastigotes of T. cruzi Sylvio X10/4 strain; test: as above; assay type: cell-based; conditions: Trypanosoma cruzi, C2C12, 72 h, read-out: IC50 ± SD, amastigotes
Summary of the method: as §3

[11] = system: several Streptococcus species; conditions: ref Vieira et al., 2018; cited from earlier work
[12] = Cytotoxicity in non-infected cells; assay type: cell-based, monkey; conditions: monkey, non-infected LLC-MK2 cells
Summary of the method: (§4)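 LLC-MK2 monkey kidney cells, grown in RPMI with 10% FBS at 37 °C and 5% CO2, were plated and after 24 h exposed to test compound (0.19–100 μM, 2-fold dilutions, 0.1% DMSO) for 72 h at 37 °C. Controls were untreated cells, 0.4% DMSO and 15% Triton. After a PBS wash, MTT (2 mg/ml) was added for 4 h, and absorbance read at 450/620 nm. SI is CC50 divided by the 72 h CA-I/72 intracellular amastigote IC50.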

[13] = system: non-infected LLC-MK2 cells; test: Cytotoxicity in non-infected cells; assay type: cell-based, monkey; conditions: non-infected LLC-MK2 CC50 / IC50 amastigotes CA-I/72 strain, 72 h
Summary of the method: as §4

[14] = system: amastigotes of T. cruzi Sylvio X10/7 strain; test: Trypanocidal activity against intracellular amastigotes in C2C12 cells; assay type: cell-based, Trypanosoma cruzi; conditions: Trypanosoma cruzi, C2C12, 72 h, read-out: IC50 ± SD, amastigotes, Sylvio X10/7 strain, 72 h incubation
Summary of the method: as §3

[15] = system: infected C2C12 cells; test: Cytotoxicity in infected C2C12 cells after 72 h; assay type: cell-based, murine; conditions: 72 h
Summary of the method: (§5)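 C2C12 cells were infected with trypomastigotes (1:15) together with test compound (0.19–100 μM, 0.1% DMSO) for 72 h at 37 °C, 5% CO2. Host nuclei were counted by DAPI high-content imaging. Viability was the cell count relative to the DMSO-control mean. CC50 came from sigmoid fits. SI = CC50/IC50 against intracellular amastigotes of the same strain at 72 h.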

[16] = Cytotoxicity in infected C2C12 cells after 72 h; assay type: cell-based, murine; conditions: mouse
Summary of the method: as §5

[17] = system: female BALB/c mice; test: Acute oral toxicity test in mice; assay type: in vivo; conditions: for DA/TA (dead animals/total animals) / Mortality / Signs of toxicity: 14 days
Summary of the method: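 Six-week-old female BALB/c mice (25–30 g), five per group. Single oral dose of 300 or 1,000 mg/kg test compound in Tween 80/ethanol/water (7:3:90), with a vehicle group. Clinical signs (ataxia, tremor, salivation, ptosis, seizures and others) watched continuously for 1 h, periodically over 24 h, then daily to day 14. Mortality recorded.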

[18] = system: P. falciparum; conditions: ref Aher et al., 2011, cited from earlier work
[19] = infected C2C12, Sylvio X10/4 strain
[20] = infected C2C12, Sylvio X10/7 strain
[21] = C2C12 cells infected with T. cruzi Brazil strain
[22] = C2C12 cells infected with T. cruzi CA-I/72 strain
[23] = C2C12 cells infected with T. cruzi Sylvio X10/4 strain
[24] = C2C12 cells infected with T. cruzi Sylvio X10/7 strain

Row | Compound | IC50 [1] [µM] | IC50 ([2]; 8 h, read-out: IC50 ± SD) [µM] | IC50 ([2]; 12 h, read-out: IC50 ± SD) [µM] | IC50 ([2]; 24 h, read-out: IC50 ± SD) [µM] | IC50 ([2]; 48 h, read-out: IC50 ± SD) [µM] | CC50 at 8 h [5] [µM] | CC50 at 12 h [5] [µM] | CC50 at 24 h [5] [µM] | CC50 at 48 h [5] [µM] | SI (CC50/IC50) [6] | CC50 at 72 h [7] [µM] | IC50 [8] [µM] | IC50 [9] [µM] | IC50 [10] [µM] | CC50 at 72 h [12] [µM] | SI (CC50/IC50) [13] | IC50 [14] [µM] | SI (CC50/IC50) ([15]; infected C2C12, CA-I/72 strain) | SI (CC50/IC50) [15, 19] | SI (CC50/IC50) [15, 20] | other results
1 | O=C(/C=C/c1ccccc1)/C=C/c1ccccc1 [DBA 1, (1E,4E)-1,5-diphenylpenta-1,4-dien-3-one] | 41.2 ± 2.25 | > 100 | 76.8 ± 1.39 | 37.5 ± 1.01 | 14.6 ± 1.1 | 12.2 ± 1.15 | 2 ± 0.42 | 0.28 ± 0.04 | 0.03 ± 0.02 | 8.59 | 40.1 ± 1.25 | 4.67 ± 1.96 | 21.1 ± 2.51 | 34 ± 2.92 | 16.6 ± 0.61 | 3.54 | 11.7 ± 0.81 | 1.22 | 0.11 | 0.28 | reduction in the parasitic viability ([3]; after 24 h incubation): 98.8%; IC50 [3]: 50 µM; SI (CC50/IC50) ([4]; 12 h): 0.02; SI (CC50/IC50) ([4]; 24 h): 0.007; SI (CC50/IC50) ([4]; 48 h): 0.002; MIC [11]: 100 µg/mL (≈ 427 µM); SI (CC50/IC50) ([15]; infected C2C12, Brazil strain): 0.35; CC50 at 72 h [16, 21]: 7.32 ± 0.41 µM; CC50 at 72 h [16, 22]: 5.74 ± 1.95 µM; CC50 at 72 h [16, 23]: 3.8 ± 0.24 µM; CC50 at 72 h [16, 24]: 3.29 ± 1 µM
2 | COc1ccc(/C=C/C(=O)/C=C/c2ccc(OC)c(OC)c2)cc1OC [DBA 3, (1E,4E)-1,5-bis-(3,4-dimethoxyphenyl)penta-1,4-dien-3-one] | 11.5 ± 1.36 | > 100 | 63.3 ± 3.87 | 62.1 ± 1.52 | 3.72 ± 0.56 | 29.8 ± 1.32 | 2.79 ± 0.3 | 0.21 ± 0.13 | 0.22 ± 0.17 | > 10 | 20.8 ± 0.67 | 1.51 ± 0.42 | 3.91 ± 0.25 | 9.63 ± 1.58 | 11.5 ± 0.34 | 7.62 | 4.87 ± 0.05 | 1.07 | 0.13 | 0.23 | Acute toxicity (general signs of toxicity or mortality) ([17]; oral doses 300 and 1,000 mg/kg, 14-day period): no toxic effects; DA/TA (dead animals/total animals) ([17]; single oral dose 300 mg/kg): 0/5; Mortality ([17]; single oral dose 300 mg/kg): 0%; Signs of toxicity ([17]; single oral dose 300 mg/kg): None; DA/TA (dead animals/total animals) ([17]; single oral dose 1,000 mg/kg): 0/5; Mortality ([17]; single oral dose 1,000 mg/kg): 0%; Signs of toxicity ([17]; single oral dose 1,000 mg/kg): None; SI (CC50/IC50) ([4]; 12 h): 0.04; SI (CC50/IC50) ([4]; 24 h): 0.003; SI (CC50/IC50) ([4]; 48 h): 0.05; SI (CC50/IC50) ([6]; listed as 3): 13.78; IC50 ([18]; chloroquine-resistant strain): 1.69 µM; IC50 ([18]; chloroquine-sensitive strain): 1.97 µM; SI (CC50/IC50) ([15]; infected C2C12, Brazil strain): 0.43; CC50 at 72 h [16, 21]: 1.73 ± 0.05 µM; CC50 at 72 h [16, 22]: 1.62 ± 0.22 µM; CC50 at 72 h [16, 23]: 1.25 ± 0.02 µM; CC50 at 72 h [16, 24]: 1.15 ± 0.29 µM
3 | O=C(/C=C/c1ccc(Cl)cc1)/C=C/c1ccc(Cl)cc1 [DBA 5, (1E,4E)-1,5-bis-(4-chlorophenyl)penta-1,4-dien-3-one] | 73.7 ± 2.08 | > 100 | > 100 | > 100 | > 100 | 93.29 ± 0.42 | 10.6 ± 1.26 | 0.3 ± 0.02 | 0.2 ± 0.01 | 1.13 | 38.3 ± 1.69 | 33.6 ± 1.39 | 6.37 ± 0.03 | 56.9 ± 1.86 | 38.1 ± 1.81 | 1.13 | 25.3 ± 1.34 | 0.45 | 0.20 | 0.16 | IC50 ([2]; read-out: IC50 over the incubation times evaluated): > 100 µM; MIC [11]: 100 µg/mL (≈ 330 µM); CC50 at 72 h [16, 21]: 12.4 ± 2.29 µM; CC50 at 72 h [16, 22]: 15.5 ± 1.25 µM; CC50 at 72 h [16, 23]: 11.8 ± 7.74 µM; CC50 at 72 h [16, 24]: 4.06 ± 2.31 µM
